Results published in ChEMBL document CHEMBL1124636, “3,4-Dihydro-2H-1-benzopyran-2-carboxylic acids and related compounds as leukotriene antagonists” (J Med Chem, 1989).
Values belong to the compound of their own block, whether it stands above or below them.

Assays:
[1] = system: Cavia porcellus; experiment: Inhibition of leukotriene E4 induced bronchoconstriction in anesthetized guinea pigs after aerosol administration as 1% solution; assay type: functional
[2] = system: Cysteinyl leukotriene receptor (Cavia porcellus); experiment: Inhibitory activity to block binding of [3H]leukotriene D4 to LTD4 receptor sites in homogenized guinea pig lung at 10 uM
[3] = system: Cavia porcellus; experiment: Inhibition of leukotriene E4 induced bronchoconstriction in anesthetized guinea pigs after intravenous administration at a dose of 10 mg/kg; assay type: functional
[4] = target: T1, Cysteinyl leukotriene receptor 1 (Cavia porcellus) (UniProt Q2NNR5); experiment: (§1) Inhibition of leukotriene D4 induced bronchoconstriction in anesthetized guinea pigs after intravenous administration at a dose of 10 mg/kg; assay type: functional, organism-based; set-up: dose 10 mg/kg
T1 sequence (whole entry): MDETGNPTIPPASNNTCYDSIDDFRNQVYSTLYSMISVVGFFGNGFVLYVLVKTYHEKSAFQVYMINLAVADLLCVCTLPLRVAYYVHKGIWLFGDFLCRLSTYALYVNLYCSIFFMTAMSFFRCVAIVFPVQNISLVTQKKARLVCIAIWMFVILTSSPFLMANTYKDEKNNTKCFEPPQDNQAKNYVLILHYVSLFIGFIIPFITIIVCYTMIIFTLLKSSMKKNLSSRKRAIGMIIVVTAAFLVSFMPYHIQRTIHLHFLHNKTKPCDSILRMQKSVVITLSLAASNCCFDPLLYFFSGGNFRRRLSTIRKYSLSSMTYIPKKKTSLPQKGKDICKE
Procedure, shortened: (§2)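 Male Hartley guinea pigs, 400–600 g, urethane 2 g/kg ip, jugular cannula, propranolol 0.1 mg/kg iv 5 min before challenge, succinylcholine 1.2 mg/kg iv, ventilated. Vehicle or drug iv 30 s before LTD4 25 µg/kg iv; tracheal pressure change.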

[5] = system: Cysteinyl leukotriene receptor (Cavia porcellus); experiment: Inhibitory activity of compound to block binding of radiolabeled leukotriene D4 to receptor sites in homogenized guinea pig lung at 10 uM
[6] = Inhibitory activity to inhibit Inophore-induced arachidonic acid metabolism (inhibition of PGE-2 formation) in rat; assay type: functional
Procedure, shortened: (§3)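 Rat peritoneal macrophages adhered 90 min at 37 °C, labeled with [14C]arachidonic acid 90 min, washed. Compound 30 min at 37 °C, then A23187 0.5 µM for 20 min. LTB4 and PGE2 in medium by radioimmunoassay.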

[7] = species on record: Rattus norvegicus; experiment: Inhibitory activity to inhibit Inophore-induced arachidonic acid metabolism (inhibition of LTB4 formation) in rat; Inactive = no significant inhibition at a concentration of 100 uM; assay type: functional, organism-based; procedure, shortened: as §3
[8] = system: Cavia porcellus; experiment: In vivo guinea pig bronchoconstriction against leukotriene C4 when administered a compound dose (mg/kg) intravenously; assay type: functional; conditions: Lung, iv, read-out: ID50 (the source's name)
[9] = species on record: Cavia porcellus; experiment: In vitro activity to inhibit leukotriene D4 induced contraction of guinea pig trachea; assay type: functional; conditions: read-out: pA2 (converted)
Procedure, shortened: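 Guinea pig tracheal smooth muscle contracted by LTD4; pA2 and Schild slope reported.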

[10] = target: T2, Cysteinyl leukotriene receptor 1 (Cavia porcellus, UniProt Q2NNR5); experiment: In vitro activity to inhibit binding of [3H]- leukotriene D4 to receptor sites in guinea pig lung membrane; assay type: cell membranes
T2 sequence (Q2NNR5 whole entry): T1 sequence (whole entry)
Procedure, shortened: (§4)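 Lung from male Hartley guinea pigs (400–500 g), homogenized in sucrose/Tris pH 7.5 with protease inhibitors; 30000g membrane pellet in 10 mM PIPES pH 7.5, 50 mM NaCl. Binding: Tyrode, 0.1% BSA, 1 mM glycine, 1 mM cysteine, 3.5 nM [3H]LTD4, 100–200 µg protein, 20 °C, 30 min; glass-fiber filtration. Nonspecific with 10^-6 M LTD4. Triplicate screen at 10 µM; IC50 by linear regression.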

[11] = species on record: Cavia porcellus; experiment: In vitro activity to inhibit SRS-A induced contraction of guinea pig ileum
[12] = system: Cavia porcellus; experiment: In vivo guinea pig bronchoconstriction against leukotriene D4 when administered a compound dose (mg/kg) intravenously; assay type: functional; conditions: Lung, iv, read-out: ID50 (the source's name); procedure, shortened: as §2
[13] = target: T1, Cysteinyl leukotriene receptor 1 (Cavia porcellus); conditions: Lung, 10 uM
[14] = target: T2, Cysteinyl leukotriene receptor 1; experiment: Inhibitory activity of compound to block binding of [3H]leukotriene D4 to Cysteinyl leukotriene D4 receptor sites in homogenized guinea pig lung; procedure, shortened: as §4
[15] = system: Cavia porcellus; experiment: as §1; assay type: functional; procedure, shortened: as §2
[16] = system: Cavia porcellus; experiment: (§5) Inhibition of leukotriene D4 induced bronchoconstriction in anesthetized guinea pigs after aerosol administration as 1% solution; assay type: functional, organism-based
Procedure, shortened: (§6)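 Guinea pigs given propranolol 0.1 mg/kg iv 5 min before 5-min ultrasonic nebulizer exposure to aqueous, NaOH-neutralized drug (% w/v) or distilled water, breathing spontaneously. LTD4 50 µg/kg iv 30 s after exposure; tracheal pressure change.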

[17] = system: Cavia porcellus; experiment: Inhibition of leukotriene D4 induced bronchoconstriction in anesthetized guinea pigs after intravenous administration; assay type: functional; conditions: read-out: ID50 (the source's name); procedure, shortened: as §2
[18] = system: Cavia porcellus; experiment: as §5; assay type: functional; procedure, shortened: as §6

SMILES: CCCc1c(O)c(C(C)=O)cc(O)c1OCCCCCOc1cc2c(cc1C(C)=O)CCC(C(=O)O)O2 (stereo not drawn)
- inhibition [4]: 0%
- Inhibition [5]: 0%

SMILES: CCCc1c(OCCCCCOc2cc3c(cc2C(C)=O)CC[C@@H](C(=O)O)O3)ccc(C(C)=O)c1O
- ED50 [8]: 4 mg/kg
- Kb [9]: 631 nM
- IC50 [10]: 5000 nM
- IC50 [11]: 60 nM
- ED50 [12]: 3 mg/kg

SMILES: CCCc1c(OCCCCCOc2cc3c(cc2C(C)=O)CCC(CCC)(C(=O)O)O3)ccc(C(C)=O)c1O (stereo not drawn)
- inhibition [13]: 70%
- IC50 [14]: 2000 nM
- inhibition in vivo at 10 mg/kg [15]: 56%
- IC50 [16]: 0.9 % conc
- ED50 [17]: 8 mg/kg
- Inhibition [18]: 51%

Continued, in another order:

- inhibition [2]: 88%
SMILES: CCCc1c(OCCCOc2c(C)c(C)c3c(c2C)CCC(C)(C(=O)O)O3)ccc(C(C)=O)c1O (stereo not drawn)
- Inhibition [1]: 53%
- inhibition in vivo at 10 mg/kg [3]: 99%

- IC50 [6]: 10000 nM
- IC50 [7]: Not Active
SMILES: O=C(O)c1ccc(OCCn2ccnc2)cc1 [DAZOXIBEN]
